Measured values collected from several papers.
Compare with care: the assays were run in different laboratories.
Target: Death-associated protein kinase 1 (DAPK1, Homo sapiens, UniProt P53355)

| SMILES | observed | action | method | concentration | endpoint | result |
| --- | --- | --- | --- | --- | --- | --- |
| CC(C)(C)c1nc(-c2cccc(NS(=O)(=O)c3c(F)cccc3F)c2F)c(-c2ccnc(N)n2)s1 | enzyme activity | inhibitor | radiometric | 1 µM | remaining activity | 75% |
| Cc1ccc(NC(=O)c2ccc(CN3CCN(C)CC3)cc2)cc1Nc1nc(-c2cccnc2)cs1 | cell-free assay | – | – | 0.5 µM | remaining signal | 97.5% |
| Cn1c(=O)n(-c2ccc(C(C)(C)C#N)cc2)c2c3cc(-c4cnc5ccccc5c4)ccc3ncc21 | enzyme activity | inhibitor | – | 10 µM | remaining activity | 107% |
| Cc1ncc([N+](=O)[O-])n1C(=NO)c1ccccc1C(F)(F)F | enzyme activity | inhibitor | – | 10 µM | inhibition | 16.5% |
| COc1cc(-c2cn(C3CCc4ccccc4N(CC(F)(F)F)C3=O)nn2)ccc1-n1ccc(C)n1 (stereo not drawn) | cell-free assay | – | competition with immobilised ligand | 1 µM | remaining binding | 79% |
| COc1cc(Nc2cnc(C#N)c(O[C@H](C)CN(C)C)n2)ncc1-c1cnn(C)c1 | enzyme activity | inhibitor | radiometric | 1 µM | remaining activity | 95% |
| N#CCCc1ccc2c(c1)-c1[nH]c3ccc([N+](=O)[O-])cc3c1CC(=O)N2 | cell-free assay | – | – | 0.5 µM | remaining signal | 96.5% |
| CCOC(=O)c1cc2cc(-c3cc(C(=O)NCc4ccc(C(=O)O)cc4)nn3C)ccc2[nH]1 | cell-free assay | – | competition with immobilised ligand | 0.1 µM | remaining binding | 84% |
| Cc1ccc(C(=O)Nc2ccc(CN3CCN(C)CC3)c(C(F)(F)F)c2)cc1C#Cc1cnc2cccnn12 | enzyme activity | inhibitor | – | 23.5 nM | remaining activity | 95% |
| CNC(=O)c1cc(Oc2ccc(NC(=O)Nc3ccc(Cl)c(C(F)(F)F)c3)cc2)ccn1 | enzyme activity | inhibitor | – | 10 µM | inhibition | 12% |
| CCCCN(CCCC)C(=O)CN1C[C@H](c2cc(OC)c3c(c2)OCO3)[C@@H](C(=O)O)[C@@H]1CC(C)(C)CCC | cell-free assay | – | competition with immobilised ligand | 1 µM | remaining binding | 100% |
| CCCOc1ccc(OC)c(F)c1C(=O)c1ccc(C(=O)N[C@@H]2CNC[C@H]2NC(=O)c2ccc3[nH]ncc3c2)cc1 | enzyme activity | inhibitor | – | 10 µM | remaining activity | 81% |
| Nc1ncnc2occ(-c3ccc(NC(=O)Nc4cc(C(F)(F)F)ccc4F)cc3)c12 | cell-free assay | inhibitor | – | 20 µM | remaining signal | 29% |
| CCN(CC)c1ccc(C2=NNC(=O)CC2C)cc1[N+](=O)[O-] (stereo not drawn) | enzyme activity | inhibitor | – | 10 µM | remaining activity | 105% |
| CS(=O)(=O)CCNCc1ccc(-c2ccc3ncnc(Nc4ccc(OCc5cccc(F)c5)c(Cl)c4)c3c2)o1 | cell-free assay | – | – | 0.5 µM | remaining signal | 107% |
| CC(C)(O)[C@H]1CC[C@H](Nc2ccc3ncc(-c4cccc(C(F)(F)F)c4)n3n2)CC1 | enzyme activity | inhibitor | – | 1 µM | remaining activity | 110% |
| O=C(Nc1cnc(Oc2ccc(F)cc2)nc1)N1CCc2ncccc2[C@@H]1c1ccc(F)cc1 | cell-free assay | – | competition with immobilised ligand | 1 µM | remaining binding | 78% |
| CN(C)C1CCN(CC#Cc2nn(C3CCCC3)c3nc(NCc4ccccc4)ncc23)C1 (stereo not drawn) | enzyme activity | inhibitor | FRET | 1 µM | inhibition | -2% |
| N#Cc1ccc(Nc2ccc3[nH]c(=O)[nH]c3c2)c(Cl)c1 | cell-free assay | – | competition with immobilised ligand | 1 µM | remaining binding | 100% |
| O=C1Nc2ccc(Cl)cc2C1=Cc1cc(Cl)c(O)c(Cl)c1 | cell-free assay | – | – | 0.5 µM | remaining signal | 90% |
| Cc1sc(C(=O)NC2COC2)cc1-n1cc(NC(=O)Nc2c(F)cccc2Cl)cn1 | enzyme activity | inhibitor | – | 10 µM | remaining activity | 104% |
| O=C(Nc1cccnn1)N1CC(C/C=C/c2cncc(Oc3ccc(C(F)(F)F)cn3)n2)C1 | cell-free assay | – | competition with immobilised ligand | 1 µM | remaining binding | 98% |
| CCCS(=O)(=O)Nc1ccc(F)c(C(=O)c2c[nH]c3ncc(-c4ccc(Cl)cc4)cc23)c1F | enzyme activity | inhibitor | – | 1 µM | inhibition | < 10% |
| Cc1nc(N2CC[C@@H](O)C2)ncc1-c1cc(C(F)(F)F)cc2[nH]ncc12 | binding | – | competition with immobilised ligand | 1 µM | remaining binding | 89% |
| FC(F)(F)Oc1cccc(-c2cnc3ccc(-c4ccncc4)nn23)c1 | enzyme activity | inhibitor | radiometric | 5 µM | activity vs control | 91% |
| Cc1ccc(Nc2nccc(N(C)c3ccc4c(C)n(C)nc4c3)n2)cc1S(N)(=O)=O | enzyme activity | inhibitor | – | 10 µM | inhibition | 12% |
| C[C@@H]1CN(c2cc(-c3nn(C)c4ccc(OC5(C)CC5)cc34)ncn2)C[C@H](C)O1 | cell-free assay | – | competition with immobilised ligand | 1 µM | remaining binding | 100% |
